The results in this text go back to ChEMBL document CHEMBL1152965, “Synthesis and in vitro antiplasmodial evaluation of 4-anilino-2-trichloromethylquinazolines” (Bioorg Med Chem, 2009).

Where only a bound is given, the exact number is not on record here.

The subject of data set [1] is Salmonella enterica subsp. enterica. The data set can be described thus: Mutagenic activity in Salmonella Typhimurium TA98 assessed as number of spontaneous and drug-induced revertants after 48 hrs in presence of 4% S9 mixture by Ames test. It counts as toxicity, organism-based. The following applies: salmonella enterica subsp. enterica serovar typhimurium. A digest of the protocol:
(§1)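 Liquid-incubation Ames variant. Tester strains grown overnight in nutrient broth. 5×10^-3 M DMSO solution of compound added to 0.1 mL culture, with or without 4% S9 mix, 1 h at 37 °C with shaking. Top agar added and mixture plated on Vogel-Bonner agar. After 48 h at 37 °C in the dark, revertants per plate counted with a laser colony counter.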
(In general: The Ames test uses bacterial strains that need an amino acid and regain growth without it when mutated back.)

Data set [2] has as its system Toxoplasma gondii. The data set can be described thus: Antitoxoplasmic activity against Toxoplasma gondii tachyzoites infected in HFF assessed as beta-galactosidase activity after 96 hrs by colorimetric microtiter assay. It is filed as functional, organism-based. A digest of the protocol: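 Tachyzoites of the PRU-β-Gal strain. 10⁴ HFF cells per well grown to confluence in phenol-red-free RPMI with 10% FCS. Monolayers infected with 2.10³ parasites per well for 3 h, then compounds in DMSO (final <0.5%) added in triplicate. Incubated 96 h at 37 °C, 6% CO₂. CPRG added at 500 µM final for a further 24 h. Read at 570/630 nm, blanked on uninfected wells. IC50 from three independent experiments.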

Data set [3] relates to Salmonella enterica subsp. enterica. Briefly: Mutagenic activity in Salmonella Typhimurium TA102 assessed as number of spontaneous and drug-induced revertants after 48 hrs in absence of 4% S9 mixture by Ames test. It counts as toxicity, organism-based. To be noted: salmonella enterica subsp. enterica serovar typhimurium. A digest of the protocol: as §1
Data set [4] can be described thus: Selectivity index, ratio IC50 for human HepG2 cells to IC50 for chloroquine, pyrimethamine and proguanil-resistant Plasmodium falciparum W2. It is filed as functional. A digest of the protocol:
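SI = HepG2 IC50 / W2 IC50. MTT 2 h, formazan dissolved in DMSO, absorbance 570 nm (ref 630 nm). Viability as % of untreated control, IC50 from dose-response curve.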

The subject of data set [5] is Salmonella enterica subsp. enterica. The data set can be described thus: Mutagenic activity in Salmonella Typhimurium TA98 assessed as number of spontaneous and drug-induced revertants after 48 hrs in absence of 4% S9 mixture by Ames test. It is filed as toxicity, organism-based. The following applies: salmonella enterica subsp. enterica serovar typhimurium. A digest of the protocol:
as §1

The subject of data set [6] is Plasmodium falciparum. Briefly: Antimalarial activity as reduced parasitaemia after 48 hrs against chloroquine, pyrimethamine and proguanil-resistant Plasmodium falciparum W2 infected in type A+ human erythrocytes by flow cytometry. To be noted: W2, 48 h. It is filed as functional, organism-based. For orientation: In flow cytometry, cells or beads pass a laser one at a time.

In data set [7] the test system is Salmonella enterica subsp. enterica. Briefly: Mutagenic activity in Salmonella Typhimurium TA97a assessed as number of spontaneous and drug-induced revertants after 48 hrs in absence of 4% S9 mixture by Ames test. It is filed as toxicity, organism-based. To be noted: salmonella enterica subsp. enterica serovar typhimurium. A digest of the protocol: as §1
Data set [8] shares this test system. The data set can be described thus: Mutagenic activity in Salmonella Typhimurium TA102 assessed as number of spontaneous and drug-induced revertants after 48 hrs in presence of 4% S9 mixture by Ames test. The following applies: salmonella enterica subsp. enterica serovar typhimurium. It counts as toxicity, organism-based. A digest of the protocol:
as §1

In data set [9] the test system is Leishmania donovani. Briefly: Antileishmanial activity against Leishmania donovani HOM/IN/01/2001 promastigotes after 72 hrs by flow cytometry. It is filed as functional, organism-based. To be noted: HOM/IN/01/2001, 72 h. A digest of the protocol: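 GFP-transfected promastigotes, log phase, in M199 with 10% FCS and 500 µg/mL G418, seeded at 10⁵ parasites/mL. Compounds in DMSO (final <0.5% v/v) added in duplicate over a concentration range. Incubated 72 h at 27 °C.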

The subject of data set [10] is Salmonella enterica subsp. enterica. The data set can be described thus: Mutagenic activity in Salmonella Typhimurium TA97a assessed as number of spontaneous and drug-induced revertants after 48 hrs in presence of 4% S9 mixture by Ames test. The following applies: salmonella enterica subsp. enterica serovar typhimurium. It counts as toxicity, organism-based. A digest of the protocol: as §1

The nature of data set [11]: Selectivity index, ratio of IC50 for human K562 cells to IC50 for chloroquine, pyrimethamine and proguanil-resistant Plasmodium falciparum W2. To be noted: K562 cells (cytotoxicity) versus Plasmodium falciparum W2, read-out: Ratio IC50. It counts as toxicity, cell-based. A digest of the protocol:
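SI = K562 IC50 / W2 IC50. Live cells counted by flow cytometry after propidium iodide stain. IC50 by non-linear regression, mean of three independent experiments.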

Data set [12] concerns HepG2. Briefly: Cytotoxicity against human HepG2 cells after 72 hrs by MTT assay. It counts as cell-based. The following applies: HepG2, 72 h. A digest of the protocol: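 HepG2 cells plated in RPMI with 10% FBS and grown 24 h, then exposed to a range of compound concentrations for 72 h at 37 °C, 6% CO₂. MTT (5 mg/mL stock) added for 2 h, formazan dissolved in DMSO and read at 570 nm against 630 nm. Viability expressed as percent of untreated control. CC50 taken from the dose-response curve.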
Background: Tetrazolium assays rely on reduction of a dye to a coloured formazan, in cell work by metabolically active cells.

For data set [13], the system named is Salmonella enterica subsp. enterica. Briefly: Mutagenic activity in Salmonella Typhimurium TA100 assessed as number of spontaneous and drug-induced revertants after 48 hrs in presence of 4% S9 mixture by Ames test. It counts as toxicity, organism-based. To be noted: salmonella enterica subsp. enterica serovar typhimurium. A digest of the protocol:
as §1

For data set [14], the system named is K562. The data set can be described thus: Cytotoxicity against human K562 cells after 72 hrs by flow cytometry. It counts as cell-based. The following applies: K562, 72 h. A digest of the protocol:
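Chemosensitive K562 subline, late log phase, in phenol-red-free RPMI with 10% serum. Compound range added in duplicate (DMSO <0.5%). After 72 h at 37 °C, 6% CO₂, cells stained with propidium iodide and live cells in a 100 µL sample counted by flow cytometry. IC50 from non-linear regression of dose-response curves, mean of three independent experiments.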

The term IC50 denotes the concentration that gives 50% inhibition. In the case of `Clc1cccc(Nc2nc(C(Cl)(Cl)Cl)nc3ccccc23)c1`, the Activity result in data set [1], in data set [3], in data set [5], in data set [7], in data set [8] and in data set [10] was “Not Active” in each case. The Activity result in [13] was “Not Active”. Further, the IC50 is more than 50 µM in data set [2]; 1.7 µM in [6]; more than 50 µM in data set [9]; more than 100 µM in data set [12]; more than 50 µM in data set [14]. The “Ratio IC50” value in data set [4] is more than 58.8. Also, in data set [11], the selectivity ratio is more than 29.4.
With `Cc1nc(Nc2cccc(Cl)c2)c2ccccc2n1`, the “Ratio IC50” value in data set [4] is 0.7. For the same compound, the IC50 in [6] stood at 55 µM; in data set [12] it was 40 µM; in [14], 27 µM. The selectivity ratio in [11] came out at 0.5.
On to `ClC(Cl)(Cl)c1nc(Nc2cccc(Br)c2)c2ccccc2n1`, for which the Activity entry in data set [1], in data set [3], in [5], in data set [7], in data set [8] and in data set [10] was “Not Active” throughout. The Activity result in data set [13] was “Not Active”. Also, the IC50 in data set [2] is more than 50 µM; in data set [6], 2.2 µM; in data set [9] it was more than 50 µM; in [12] it was more than 100 µM; in [14], more than 50 µM. For the same compound, the “Ratio IC50” value in [4] is listed as more than 45.5. The selectivity ratio in data set [11] is more than 22.7.
Take `Cc1nc(Nc2cccc(C(F)(F)F)c2)c2ccccc2n1`: in data set [4], the “Ratio IC50” value is on record as 0.5. Also, the figures for the IC50 in data set [6], in [12] and in data set [14] were 42.5 µM, 20 µM and 10 µM, respectively. Further, in [11], the selectivity ratio was 0.2.
As to `C[C@@H]1[C@H](O)[C@@H](C)/C=C/C=C/C=C/C=C/C=C/C=C/C=C/[C@H](O[C@@H]2O[C@H](C)[C@@H](O)[C@H](N)[C@@H]2O)C[C@@H]2O[C@](O)(C[C@@H](O)C[C@@H](O)[C@H](O)CC[C@@H](O)C[C@@H](O)CC(=O)O[C@H]1C)C[C@H](O)[C@H]2C(=O)O` [AMPHOTERICIN B], the IC50 in data set [9] was 0.08 µM; in data set [12], 10 µM; in [14] it was 17 µM.
Turning to `C[C@H]1c2cccc(O)c2C(=O)C2=C(O)[C@]3(O)C(=O)C(C(N)=O)=C(O)[C@@H](N(C)C)[C@@H]3[C@@H](O)[C@@H]21.O` [DOXYCYCLINE], the “Ratio IC50” value in data set [4] is reported as 3.1. Moreover, the values for the IC50 in data set [6], in [12] and in data set [14] were 6.5 µM, 20 µM and 15 µM, respectively. Also, the selectivity ratio in data set [11] came to 2.3.
As for `CCc1nc(N)nc(N)c1-c1ccc(Cl)cc1` [PYRIMETHAMINE], the IC50 is 2 µM in data set [2], 30 µM in [12] and 5 µM in [14].
